Experiment [1] can be described thus: Inhibition of CXCL8-induced cell migration in human PMN cells 0.1 uM chemotaxis assay. Type of experiment: functional. In outline: (§1)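 Human PMNs from normal-donor buffy coats (dextran sedimentation, hypotonic lysis; 95% purity, >95% viability). Cells at 1.5-3 × 10⁶/mL preincubated 15 min at 37 °C with vehicle or compound, then seeded in triplicate in the upper well of a 48-well micro-chemotaxis chamber. Lower well held CXCL8 1 nM or CXCL1 10 nM. Chamber ran 45 min at 37 °C in 5% CO₂; filters were fixed and stained, and five 100× fields per well were counted.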

Experiment [2] can be described thus: Inhibition of CXCL1-induced cell migration in human PMN cells at 0.01 uM by chemotaxis assay. In kind it is functional. In outline: as §1
Experiment [3] can be described thus: Inhibition of CXCL8-induced cell migration in human PMN cells at 0.01 uM by chemotaxis assay. In kind it is functional. The gist of the method:
as §1

Another experiment has as its system Macrophage. Description: Inhibition of the LPS-induced PGE2 production in human macrophages at 10 uM. In kind it is functional.
Experiment [4] concerns L1.2. In words: Inhibition of CXCL8-induced cell migration in L1.2 cells expressing CXCR1 by chemotaxis assay. Type of experiment: functional, cell-based. The settings on record: Mus musculus. In outline: (§2)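 Mouse L1.2 lymphoma cells were transiently electroporated with wild-type or Ile43Val human CXCR1, with expression checked by flow cytometry at 48 h. Cells were kept overnight in 5 mM sodium butyrate, resuspended at 10⁷/mL, and pretreated 30 min at 37 °C with compound (1-1000 nM). Migration to 10 nM CXCL8, with compound in both chambers, ran 4 h at 37 °C through 5 µm Transwells. Cells were counted in a Bürker chamber and expressed as % of migration without compound, from ≥3 independent experiments.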

In experiment [5] the test system is L1.2. Description: Inhibition of CXCL8-induced cell migration in L1.2 cells expressing wild type CXCR1 at up to 1000 nM by chemotaxis assay. In kind it is functional, cell-based. The conditions noted are these: Mus musculus. In outline:
as §2

The test system of experiment [6] is L1.2. Description: Inhibition of CXCL8-induced cell migration in L1.2 cells expressing Ile43Val CXCR1 mutant by chemotaxis assay. In kind it is functional, cell-based. The settings on record: Mus musculus. The gist of the method: as §2
Experiment [7] deals with L1.2. Description: Inhibition of CXCL8-induced cell migration in L1.2 cells expressing wild type CXCR1 at 0.1 uM by chemotaxis assay. The settings on record: Mus musculus. In kind it is functional. The gist of the method: as §2

Molecules are shown by their SMILES. The source made the active and inactive calls. No cut-off for these calls is given here.

From ChEMBL document CHEMBL1148730, “Design of noncompetitive interleukin-8 inhibitors acting on CXCR1 and CXCR2” (J Med Chem, 2007) come the findings set out here.

The Inhibition is the drop in the measured response relative to a control, in per cent. Low readings indicate a weak effect, high ones a strong effect. Compound `CCC(C)c1cccc(C(C)C(=O)O)c1` (stereo not drawn) showed an Inhibition in experiment [1] of 50%.

Broadly, the inhibition is the relative decrease from the control value, in per cent. Low values mean a response near the control, high ones a response far below the control. For the compound `C[C@@H](C(=O)O)c1ccc(OS(=O)(=O)C(F)(F)F)cc1`, the inhibition at 0.01 µM worked out at 65% in experiment [2] and 68% in experiment [3]. Also, in the experiment with Macrophage, the inhibition at 10 µM is 17%.

By IC50 is commonly meant the midpoint of a concentration-inhibition curve. Low readings indicate higher potency, high ones lower potency. For `CC(C)Cc1ccc([C@@H](C)C(=O)NS(C)(=O)=O)cc1` [REPARIXIN], the values for the IC50 in the experiment with L1.2 [4] and in the experiment with L1.2 [6] were 5.6 nM and 80 nM, respectively. For the same compound, the result with L1.2 [5] was Active. The same compound had an inhibition at 0.1 µM in the experiment on L1.2 [7] of 80%.
